The source made the active and inactive calls. The rule behind the calls is not given here.
What was measured:
Cannabinoid receptor 1 [1] = target: T1, Cannabinoid receptor 1 (Homo sapiens, UniProt P21554); experiment: biochemical; type: cell-based, HEK293
Homo sapiens = species: Homo sapiens; experiment: Selectivity ratio of IC50 for human recombinant CB2R to IC50 for human recombinant CB1R
Summary of the method: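 hCB1- or hCB2-transfected HEK 293 stable clones; purified membranes (0.2-8 μg) incubated with 0.75 nM [3H]CP-55,940 plus test compound in 50 mM Tris-HCl, 5 mM MgCl2, 1 mM EDTA, 0.3% BSA, pH 7.4, 1.5 h at 30 °C. Nonspecific binding with 1 μM CP-55,940. Filtration, bound radioactivity counted; IC50 by nonlinear regression. Mean ± SD of at least three independent experiments.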

Cannabinoid receptor 2 = Cannabinoid receptor 2 (Homo sapiens, UniProt P34972); experiment: Displacement of [3H]CP-55940 from human recombinant CB2R expressed in HEK293 cells; type: cell-based
Chain of Cannabinoid receptor 2 (P34972 whole entry): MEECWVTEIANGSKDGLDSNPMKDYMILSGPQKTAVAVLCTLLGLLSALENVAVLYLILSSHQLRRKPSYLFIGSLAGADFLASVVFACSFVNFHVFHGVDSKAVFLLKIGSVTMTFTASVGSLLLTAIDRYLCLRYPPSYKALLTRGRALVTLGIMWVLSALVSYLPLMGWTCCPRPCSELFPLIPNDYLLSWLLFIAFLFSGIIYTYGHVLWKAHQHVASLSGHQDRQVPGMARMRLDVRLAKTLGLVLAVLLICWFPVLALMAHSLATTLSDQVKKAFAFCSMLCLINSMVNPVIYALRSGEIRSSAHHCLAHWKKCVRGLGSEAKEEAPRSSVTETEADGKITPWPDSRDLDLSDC

Cannabinoid receptor 1 [2] = target: T1, Cannabinoid receptor 1; type: cell-based, HEK293
Mus musculus [3] = experiment: Reduction of food intake in diet induced obesity C57BL/6 mouse model at 0.03 mg/kg, po after 29 days; type: functional, organism-based; set-up: dose 0.03 mg/kg
Summary of the method: (§1)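 Weight-matched DIO mice (n = 8/group) gavaged once daily with compound or vehicle (10% DMSO/10% Tween 80/80% H2O) for 29 days. Food consumed and body weight measured daily. Mean ± standard error.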

Mus musculus [4] = experiment: Induction of weight loss in diet induced obesity C57BL/6 mouse model at 0.3 mg/kg, po after 29 days relative to control; type: functional
Summary of the method: (§2)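 DIO mice, weight-matched into groups (n = 8/group), given vehicle (10% DMSO/10% Tween 80/80% H2O) or compound by oral gavage once daily for 29 days. Food intake and body weight recorded daily. Read-out is cumulative percentage body-weight change versus vehicle, reported as mean ± standard error.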

Mus musculus [5] = experiment: Induction of weight loss in diet induced obesity C57BL/6 mouse model at 0.1 mg/kg, po after 29 days relative to control; type: functional
Summary of the method: as §2

Rattus norvegicus [6] = experiment: Induction of weight loss in diet induced obesity Wistar rat model at 0.1 mg/kg, po qd after 29 days relative to control; type: functional
Mus musculus [7] = experiment: Induction of weight loss in po dosed diet induced obesity C57BL/6 mouse model assessed as minimum effective dose after 29 days; type: functional
Summary of the method: as §2

Mus musculus [8] = experiment: Induction of weight loss in diet induced obesity C57BL/6 mouse model at 0.03 mg/kg, po after 29 days relative to control; type: functional
Summary of the method: as §2

Brain [9] = experiment: Drug level in brain of diet-induced obesity C57BL/6 mouse model at 0.3 mg/kg, po; type: ADME, organism-based; set-up: dose 0.3 mg/kg, route oral; conditions: in vivo
Mus musculus [10] = experiment: Reduction of food intake in diet induced obesity C57BL/6 mouse model at 0.3 mg/kg, po after 29 days; type: functional, organism-based; set-up: dose 0.3 mg/kg
Summary of the method: as §1

Rattus norvegicus [11] = experiment: Suppression of food intake in Wistar rat spontaneously feeding model at 0.3 mg/kg, po after 6 hrs
Rattus norvegicus [12] = experiment: Induction of weight loss in diet induced obesity Wistar rat model at 0.3 mg/kg, po qd after 29 days relative to control; type: functional
Mus musculus [13] = experiment: Reduction of food intake in diet induced obesity C57BL/6 mouse model at 0.1 mg/kg, po after 29 days; type: functional, organism-based; set-up: dose 0.1 mg/kg
Summary of the method: as §1

Mus musculus [14] = experiment: Induction of weight loss in diet induced obesity C57BL/6 mouse model at 1 mg/kg, po after 29 days relative to control; type: functional
Summary of the method: as §2

Rattus norvegicus [15] = experiment: Suppression of food intake in Wistar rat spontaneously feeding model at 3 mg/kg, po after 6 hrs
Brain [16] = experiment: Drug level in brain of diet-induced obesity C57BL/6 mouse model at 1 mg/kg, po; type: ADME, organism-based; set-up: dose 1 mg/kg, route oral; conditions: in vivo
Brain [17] = experiment: Drug level in brain of diet-induced obesity C57BL/6 mouse model at 10 mg/kg, po; type: ADME, organism-based; set-up: dose 10 mg/kg, route oral; conditions: in vivo
Mus musculus [18] = experiment: Induction of weight loss in diet induced obesity C57BL/6 mouse model at 10 mg/kg, po qd relative to control; type: functional
Summary of the method: as §2

T1 sequence (P21554 whole entry): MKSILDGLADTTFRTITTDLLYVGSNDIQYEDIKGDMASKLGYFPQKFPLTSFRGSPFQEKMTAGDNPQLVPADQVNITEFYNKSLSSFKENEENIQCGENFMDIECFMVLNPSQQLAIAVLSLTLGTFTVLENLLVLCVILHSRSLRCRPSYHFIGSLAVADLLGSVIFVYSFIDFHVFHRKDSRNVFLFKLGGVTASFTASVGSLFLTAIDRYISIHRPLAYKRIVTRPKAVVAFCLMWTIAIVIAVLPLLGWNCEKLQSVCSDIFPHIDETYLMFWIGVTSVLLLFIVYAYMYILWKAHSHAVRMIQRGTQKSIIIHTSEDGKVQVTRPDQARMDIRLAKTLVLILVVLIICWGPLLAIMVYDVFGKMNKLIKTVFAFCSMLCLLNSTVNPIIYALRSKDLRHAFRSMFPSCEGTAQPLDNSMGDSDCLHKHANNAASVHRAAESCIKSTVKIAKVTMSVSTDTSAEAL

| SMILES | IC50 (Cannabinoid receptor 1 [1]) [nM] | Ratio IC50 (Homo sapiens) | IC50 (Cannabinoid receptor 2) [nM] | also measured |
| --- | --- | --- | --- | --- |
| Cc1c(C2=NC(=O)C(C)(C)N2C)nn(-c2ccc(Cl)cc2Cl)c1-c1ccc(Cl)cc1 | 54.7 | 9 | 487 | – |
| CN1C(c2cc(-c3ccc(Cl)cc3)n(-c3ccc(Cl)cc3Cl)n2)=NC(=O)C1(C)C | 325 | 24 | 7950 | – |
| CN1C(c2nn(-c3ccc(Cl)cc3Cl)c(-c3ccc(Cl)cc3)c2Br)=NC(=O)C1(C)C | 42.5 | 37 | 1570 | – |
| CCc1c(C2=NC3(CCCC3)C(=O)N2)nn(-c2ccc(Cl)cc2Cl)c1-c1ccc(Cl)cc1 | 14.6 | 94 | 1370 | – |
| Cc1c(C2=NC(=S)C(C)(C)N2C)nn(-c2ccc(Cl)cc2Cl)c1-c1ccc(Cl)cc1 | 6.3 | 143 | 901 | EC50 (Cannabinoid receptor 1 [2]): 8.5 nM |
| CN1C(c2nn(-c3ccc(Cl)cc3Cl)c(-c3ccc(Cl)cc3)c2C2CC2)=NC(=O)C1(C)C | 43.9 | 19 | 822 | – |
| CCCN1C(c2nn(-c3ccc(Cl)cc3Cl)c(-c3ccc(Cl)cc3)c2C)=NC(=O)C1(C)C | 854 | 7 | 5510 | – |
| CCc1c(C2=NC3(CCCCC3)C(=O)N2)nn(-c2ccc(Cl)cc2Cl)c1-c1ccc(Cl)cc1 | 12.3 | 40 | 497 | – |
| CCc1c(C2=NC3(CCC3)C(=O)N2)nn(-c2ccc(Cl)cc2Cl)c1-c1ccc(Cl)cc1 | 22.8 | 139 | 3180 | EC50 (Cannabinoid receptor 1 [2]): 12.3 nM |
| CCc1c(C2=NC(=O)C(C)(C)N2C)nn(-c2ccc(Cl)cc2Cl)c1-c1ccc(Br)cc1 | 16.3 | 47 | 768 | – |
| Cc1c(C2=NC(=O)C(C)(C)N2C2CC2)nn(-c2ccc(Cl)cc2Cl)c1-c1ccc(Cl)cc1 | 95.2 | 21 | 1950 | – |
| Cc1c(C2=NC(C)(C)C(=O)N2)nn(-c2ccc(Cl)cc2Cl)c1-c1ccc(Cl)cc1 | 53.4 | 66 | 3500 | – |
| COc1ccc(-c2c(C)c(C3=NC(=O)C(C)(C)N3C)nn2-c2ccc(Cl)cc2Cl)cc1 | 212 | 5 | 1060 | – |
| CCc1c(C2=NC(=S)C(C)(C)N2C)nn(-c2ccc(Cl)cc2Cl)c1-c1ccc(Cl)cc1 | 12 | 396 | 4750 | Activity (Mus musculus [3]): Active; Activity (Mus musculus [4]): 25.4%; Activity (Mus musculus [5]): 19.4%; Activity (Rattus norvegicus [6]): 5.1%; EC50 (Cannabinoid receptor 1 [2]): 5.1 nM; MED (Mus musculus [7]): 0.03 mg/kg; Activity (Mus musculus [8]): 14.7%; Drug uptake (Brain [9]): 243 ng/g; Activity (Mus musculus [10]): Active; Activity (Rattus norvegicus [11]): Active; Activity (Rattus norvegicus [12]): 9.5%; Activity (Mus musculus [13]): Active |
| Cc1c(C(=O)NC(=O)C(C)(C)N(C)C)nn(-c2ccc(Cl)cc2Cl)c1-c1ccc(Cl)cc1 | 82.9 | 35 | – | – |
| Cc1c(C2=NC(=O)C(C)(C)N2C)nn(-c2ccc(Cl)cc2Cl)c1-c1ccc(C(F)(F)F)cc1 | 15.9 | 250 | 3970 | EC50 (Cannabinoid receptor 1 [2]): 81 nM |
| Cc1c(C2=NC(C)(C)C(=O)N2C)nn(-c2ccc(Cl)cc2Cl)c1-c1ccc(Cl)cc1 | 33.6 | 97 | 3250 | – |
| C=CCN1C(c2nn(-c3ccc(Cl)cc3Cl)c(-c3ccc(Cl)cc3)c2C)=NC(=O)C1(C)C | 249 | 12 | 2880 | – |
| CCCCN1C(c2nn(-c3ccc(Cl)cc3Cl)c(-c3ccc(Cl)cc3)c2C)=NC(=O)C1(C)C | 1110 | 4 | 4760 | – |
| Cc1c(C2=NC(=O)C(C)(C)N2Cc2ccccc2)nn(-c2ccc(Cl)cc2Cl)c1-c1ccc(Cl)cc1 | 197 | 26 | 5130 | – |
| CCN1C(c2nn(-c3ccc(Cl)cc3Cl)c(-c3ccc(Cl)cc3)c2C)=NC(=O)C1(C)C | 107 | 11 | 1170 | – |
| CCc1c(C2=NC(C)(C)C(=O)N2C)nn(-c2ccc(Cl)cc2Cl)c1-c1ccc(Cl)cc1 | 33.8 | 128 | 4330 | EC50 (Cannabinoid receptor 1 [2]): 65.5 nM |
| CCc1c(C2=NC(=O)C(C)(C)N2C)nn(-c2ccc(Cl)cc2Cl)c1-c1ccc(Cl)cc1 | 12.9 | 213 | 2740 | EC50 (Cannabinoid receptor 1 [2]): 9.8 nM |
| CCc1c(C2=NC(C)(C)C(=O)N2)nn(-c2ccc(Cl)cc2Cl)c1-c1ccc(Cl)cc1 | 32.6 | 314 | 10300 | Activity (Mus musculus [14]): 27.4%; Activity (Rattus norvegicus [15]): Active; EC50 (Cannabinoid receptor 1 [2]): 20.2 nM; MED (Mus musculus [7]): 0.1 mg/kg; Drug uptake (Brain [16]): 1118 ng/g |
| Cc1c(C(=O)NN2CCCCC2)nn(-c2ccc(Cl)cc2Cl)c1-c1ccc(Cl)cc1 [RIMONABANT] | – | – | – | Drug uptake (Brain [17]): 113 ng/g; Activity (Mus musculus [18]): 23.8% |
| Cc1c(C2=NC(=O)C(C)(C)N2C)nn(-c2ccc(Cl)cc2Cl)c1-c1ccc(Br)cc1 | 47.4 | 23 | 1100 | – |

From ChEMBL document CHEMBL1137779, “Discovery of 2-[5-(4-chloro-phenyl)-1-(2,4-dichloro-phenyl)-4-ethyl-1H-pyrazol-3-yl]-1,5,5-trimethyl-1,5-dihydro-imidazol-4-thione (BPR-890) via an active metabolite. A novel, potent and selective cannabinoid-1 receptor inverse agonist with high antiobesity efficacy in DIO mice” (J Med Chem, 2009)
